Screening data deposited in PubChem BioAssay by several laboratories.
Sampled rows, rich in hits. Any-hit rate of the full collection: about 2.9%.
Arr AP2 block – inhibitors of human beta-arrestin and AP2 interaction; FITC-arrestin peptide / GST-AP2 beads, flow cytometry; AP2 beta2 appendage carries R879A mutation; inhibition, % at 10 µM; 340,000 compounds, 0.31% hits; AID 504490;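 active = inhibition above a set limit, near 3 SD of compounds lacking own fluorescence, cut at about 54% in these data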;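 also: plate controls were DMSO wells for no effect and 5 µM unlabelled arrestin peptide for full effect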
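test system = AP2 appendage R879A on GSH beads | buffer or medium = PBS plus Tween 20 (0.05%) and BSA (0.1%) | incubation = 12 min plus 1 h, RT | detection = bead flow cytometry, FITC channel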
ADAM10 inh – ADAM10 inhibition, QFRET primary screen | recombinant ADAM10, EDANS/DABCYL FRET peptide cleavage, 3 h | inhibition, % at 7 µM | 370,000 compounds, 0.62% hits;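 active = inhibition above a per-campaign cutoff equal to the mean of compounds falling between control-based bounds plus 3 SD, cut at about 20% in these data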;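 also: 0% = DMSO wells while the 100% control is not disclosed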
Target sequence (O14672 214-748 limits assumed): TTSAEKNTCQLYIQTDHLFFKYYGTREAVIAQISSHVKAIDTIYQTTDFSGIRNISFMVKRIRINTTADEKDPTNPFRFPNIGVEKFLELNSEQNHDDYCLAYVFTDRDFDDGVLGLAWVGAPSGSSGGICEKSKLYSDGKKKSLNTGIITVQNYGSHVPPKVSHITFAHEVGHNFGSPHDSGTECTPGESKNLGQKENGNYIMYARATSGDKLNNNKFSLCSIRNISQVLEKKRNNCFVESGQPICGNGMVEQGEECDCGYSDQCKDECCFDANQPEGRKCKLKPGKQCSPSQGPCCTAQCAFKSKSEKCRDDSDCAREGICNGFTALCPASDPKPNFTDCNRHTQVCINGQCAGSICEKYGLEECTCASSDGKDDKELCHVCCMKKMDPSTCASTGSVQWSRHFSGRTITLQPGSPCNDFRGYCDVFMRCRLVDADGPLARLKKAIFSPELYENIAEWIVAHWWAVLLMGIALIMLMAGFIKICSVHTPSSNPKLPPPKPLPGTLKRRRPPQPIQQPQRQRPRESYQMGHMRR
NRP1-CendR mod – modulators of CendR peptide binding to human neuropilin-1; O14786; inhibition, % at 25 µM; FAM-RPARPAR peptide binding to NRP-1, fluorescence polarization; AID 602438; 360,000 compounds, 0.85% hits;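 active = inhibition or corrected inhibition above about 18%, plus a signal ratio from 0.5 to 1.5, limit read from the data, passing the limit was not always enough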
FAS TE block – inhibitors of human fatty acid synthase thioesterase domain. P49327. recombinant FAS-TE, OMFH fluorogenic substrate, fluorescence endpoint. inhibition, % at 15 µM. 360,000 compounds, 0.67% hits. AID 602261;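 active = compounds whose normalised, plate-corrected inhibition of enzyme fluorescence in the single-dose primary screen is 50% or more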;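 also: 0% = DMSO with enzyme and 100% = substrate without enzyme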
ADAM17 inh – inhibits human ADAM17 | P78536 | recombinant ADAM17, EDANS/DABCYL FRET peptide cleavage | inhibition, % at 6.95 µM | 370,000 compounds, 0.83% hits;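 active = inhibition above the mean of compounds lying between control limits plus 3 SD, set per campaign, cut at about 8.5% in these data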;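 also: 0% = DMSO-only wells as the low control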
CaV13 ICDI inh – Disruptors of the CACNA1D IQ motif to Ca2+-dependent inactivation inhibitor domain association, primary screening, Förster resonance energy transfer in intact living …; HEK cells, CFP/YFP FRET ICDI-IQ, plate reader, 10 min; percent FRET-ratio fall versus neutral wells; inhibition, % at 12.3 µM; 340,000 compounds, 0.098% hits;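 active = mean replicate inhibition of at least 30% and at least 1% of replicates passing that level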;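 also: 0% = median of the neutral control wells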
FAS-TE conf – confirmation of human fatty acid synthase thioesterase inhibitors | AID 624325 | 2,300 compounds, 45% hits | shares compounds with FAS TE block | recombinant FAS-TE, OMFH fluorogenic substrate, fluorescence | inhibition, % at 15 µM;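 active = compounds inhibiting the enzyme by at least 50% at 15 µM in any one of the replicates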;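 also: 0% = enzyme with DMSO only and 100% = wells lacking enzyme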
Numbers without * were called inactive; / = no result shown.

SMILES	Arr AP2 block	ADAM10 inh	NRP1-CendR mod	FAS TE block	ADAM17 inh	CaV13 ICDI inh	FAS-TE conf
CCNC(=O)C1(C)CCN(C(=O)c2cccc(Cl)c2)C1 (centres undefined)	/	3.8	-9.7	-7.2	5.6	-7.5	/
CC1(C(=O)Nc2ccc3nc[nH]c3c2)CCN1C(=O)c1ccccc1CCc1ccccc1 (centres undefined)	/	7.7	-0.7	-4.7	-0.2	-5.2	/
O=c1c(S(=O)(=O)c2ccc(Cl)cc2)cn(Cc2cccc(F)c2)c2ccc(F)cc12	-1.4	-7.4	-9.5	69.7*	0.3	-2.8	31.9
Cc1ccc(C)c(S(=O)(=O)N2CCN(C(C(=O)Nc3ccc(F)cc3)c3ccccc3)CC2)c1 (centres undefined)	9.8	2.0	-6.1	25.2	-0.8	-3.1	/
Cc1ccccc1Cn1cc(S(=O)(=O)c2ccc(C(C)C)cc2)c(=O)c2cc3c(cc21)OCO3	5.2	-9.8	5.9	61.8*	-3.5	-2.2	32.4
COc1ccc(C2CC(c3ccccc3)=NN2C(=O)COC(=O)c2cccc(S(=O)(=O)N3CCOCC3)c2)cc1 (centres undefined)	53.9	-1.2	-12.0	69.6*	-3.0	-16.5	13.3
Cn1c(SCC(=O)N2c3ccccc3CCc3ccccc32)nnc1-c1cc2ccccc2cc1O	40.9	1.4	-8.2	66.9*	2.6	-5.4	9.0
O=C(/C=C/c1cccc([N+](=O)[O-])c1)NCCSCc1ccc(Cl)cc1Cl	0.3	-0.7	1.5	58.8*	-4.2	-6.1	58.0*
N#Cc1ccccc1Sc1ccccc1C(=O)Nc1ccc(Br)cc1	25.7	15.9	-0.9	51.1*	6.2	-5.3	-7.3
C[C@@H]1CN([C@H](C)CO)C(=O)c2cc(Br)cnc2O[C@H]1CN(C)Cc1ccccc1F	/	-11.4	/	/	-2.0	-5.6	/
CCN(C(=O)COC(=O)c1ccc(Sc2ncn[nH]2)c([N+](=O)[O-])c1)c1ccccc1	/	-1.2	/	/	-0.5	/	/
Cc1ccccc1-n1ncc2c1CC(C)(C)CC2NC(=O)CSc1ccncc1 (centres undefined)	-7.2	2.9	-1.0	-3.4	-1.9	-4.1	/
CC(=O)Nc1ccc(C(=O)NNC(=O)c2csc(N3CCOCC3)n2)cc1	/	-10.9	3.1	-6.0	-4.1	-6.2	/
COC(=O)c1ccccc1NC(=O)COC(=O)c1ccc(C)c(NC(=O)c2ccco2)c1	-4.8	9.2	-3.6	70.9*	2.2	-5.5	16.9
CCOC(=O)Cn1cc(CN2C(C(=O)OC)CN(Cc3ccc(C)cc3)CCS2(=O)=O)nn1 (centres undefined)	/	6.1	/	/	2.2	/	/
CC(Cc1ccccc1)NC(=O)c1ccc([N+](=O)[O-])cc1 (centres undefined)	9.4	-1.6	8.2	22.3	-1.1	-4.4	/
CNc1ccccc1	9.7	-12.1	-3.4	3.1	-4.0	/	/
O=C(NCc1ccc2c(c1)OCO2)c1cc([N+](=O)[O-])ccc1N1CCCCC1	9.4	6.8	10.6	64.5*	-0.5	-5.8	53.8*
C[C@@]12C(=O)Nc3ccc(F)cc3C(=O)N1[C@H]1c3cc(Cl)ccc3OC[C@@H]1[C@@H]2c1ccccc1	17.5	0.8	4.2	84.7*	1.8	-13.1	35.4
CC1(C)CC(=O)c2cc(C(=O)NC3CCSC3=O)c(=O)n(-c3ccccc3)c2C1 (centres undefined)	19.4	-44.9	4.3	-3.6	-13.6	-5.9	/
CC1(C(=O)Nc2ccc3c(c2)OCCO3)CCN1C(=O)CC1CCCC1 (centres undefined)	/	-1.3	0.1	-5.9	-2.5	-5.8	/
Cc1cc(C(=O)COC(=O)c2ccc(N)c([N+](=O)[O-])c2)c(C)n1-c1ccc2c(c1)OCO2	34.7	7.6	-14.3	63.1*	1.6	-4.5	5.8
